Measurements published in ChEMBL document CHEMBL1629465, “Efficient synthesis of novel 1,2,4-triazole fused acyclic and 21-28 membered macrocyclic and/or lariat macrocyclic oxaazathia crown compounds with potential antimicrobial activity” (2010).

Legend:
Type in all cases: functional
Conditions in all cases: read-out: DIZ
[1] = test system: Syncephalastrum racemosum; experiment: Antimicrobial activity against Syncephalastrum racemosum RCMB 016001 at 5 mg/ml by agar diffusion technique
Summary of the method: (§1)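 Agar well diffusion. Test compounds and reference standard drugs were diluted to 5.0, 2.5 and 1.0 mg/mL and applied to 0.6 cm wells. Inhibition zone beyond the control was scored as 0 (no inhibition), + (0.1–0.5 cm), ++ (0.6–1.0 cm) or +++ (1.0–1.5 cm).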

Aspergillus fumigatus [2] = experiment: Antimicrobial activity against Aspergillus fumigatus RCMB 002008 at 1 mg/ml by agar diffusion technique; summary of the method: as §1
Bacillus subtilis [3] = experiment: Antimicrobial activity against Bacillus subtilis RCMB 101001 at 5 mg/ml by agar diffusion technique; summary of the method: as §1
Penicillium italicum [4] = experiment: Antimicrobial activity against Penicillium italicum RCMB 001018 at 2.5 mg/ml by agar diffusion technique; summary of the method: as §1
Pseudomonas aeruginosa [5] = experiment: Antimicrobial activity against Pseudomonas aeruginosa RCMB 102002 at 1 mg/ml by agar diffusion technique; summary of the method: as §1
Penicillium italicum [6] = experiment: Antimicrobial activity against Penicillium italicum RCMB 001018 at 5 mg/ml by agar diffusion technique; summary of the method: as §1
Penicillium italicum [7] = experiment: Antimicrobial activity against Penicillium italicum RCMB 001018 at 1 mg/ml by agar diffusion technique; summary of the method: as §1
Staphylococcus aureus [8] = experiment: Antimicrobial activity against Staphylococcus aureus RCMB 106001 at 2.5 mg/ml by agar diffusion technique; summary of the method: as §1
Candida albicans [9] = experiment: Antimicrobial activity against Candida albicans RCMB 005003 at 1 mg/ml by agar diffusion technique; summary of the method: as §1
Bacillus subtilis [10] = experiment: Antimicrobial activity against Bacillus subtilis RCMB 101001 at 2.5 mg/ml by agar diffusion technique; summary of the method: as §1
[11] = test system: Syncephalastrum racemosum; experiment: Antimicrobial activity against Syncephalastrum racemosum RCMB 016001 at 1 mg/ml by agar diffusion technique; summary of the method: as §1
Escherichia coli [12] = experiment: Antimicrobial activity against Escherichia coli RCMB 103001 at 5 mg/ml by agar diffusion technique; summary of the method: as §1
Staphylococcus aureus [13] = experiment: Antimicrobial activity against Staphylococcus aureus RCMB 106001 at 1 mg/ml by agar diffusion technique; summary of the method: as §1
Bacillus subtilis [14] = experiment: Antimicrobial activity against Bacillus subtilis RCMB 101001 at 1 mg/ml by agar diffusion technique; summary of the method: as §1
Pseudomonas aeruginosa [15] = experiment: Antimicrobial activity against Pseudomonas aeruginosa RCMB 102002 at 5 mg/ml by agar diffusion technique; summary of the method: as §1
Escherichia coli [16] = experiment: Antimicrobial activity against Escherichia coli RCMB 103001 at 2.5 mg/ml by agar diffusion technique; summary of the method: as §1
[17] = test system: Syncephalastrum racemosum; experiment: Antimicrobial activity against Syncephalastrum racemosum RCMB 016001 at 2.5 mg/ml by agar diffusion technique; summary of the method: as §1
Aspergillus fumigatus [18] = experiment: Antimicrobial activity against Aspergillus fumigatus RCMB 002008 at 5 mg/ml by agar diffusion technique; summary of the method: as §1
Pseudomonas aeruginosa [19] = experiment: Antimicrobial activity against Pseudomonas aeruginosa RCMB 102002 at 2.5 mg/ml by agar diffusion technique; summary of the method: as §1
Escherichia coli [20] = experiment: Antimicrobial activity against Escherichia coli RCMB 103001 at 1 mg/ml by agar diffusion technique; summary of the method: as §1
Aspergillus fumigatus [21] = experiment: Antimicrobial activity against Aspergillus fumigatus RCMB 002008 at 2.5 mg/ml by agar diffusion technique; summary of the method: as §1
Staphylococcus aureus [22] = experiment: Antimicrobial activity against Staphylococcus aureus RCMB 106001 at 5 mg/ml by agar diffusion technique; summary of the method: as §1
Candida albicans [23] = experiment: Antimicrobial activity against Candida albicans RCMB 005003 at 2.5 mg/ml by agar diffusion technique; summary of the method: as §1
Candida albicans [24] = experiment: Antimicrobial activity against Candida albicans RCMB 005003 at 5 mg/ml by agar diffusion technique; summary of the method: as §1

| SMILES | zone of inhibition at 5000 µg/mL [1] [mm] | zone of inhibition at 1000 µg/mL (Aspergillus fumigatus [2]) [mm] | zone of inhibition at 5000 µg/mL (Bacillus subtilis [3]) [mm] | zone of inhibition at 2500 µg/mL (Penicillium italicum [4]) [mm] | zone of inhibition at 1000 µg/mL (Pseudomonas aeruginosa [5]) [mm] | zone of inhibition at 5000 µg/mL (Penicillium italicum [6]) [mm] | zone of inhibition at 1000 µg/mL (Penicillium italicum [7]) [mm] | zone of inhibition at 2500 µg/mL (Staphylococcus aureus [8]) [mm] | zone of inhibition at 1000 µg/mL (Candida albicans [9]) [mm] | zone of inhibition at 2500 µg/mL (Bacillus subtilis [10]) [mm] | zone of inhibition at 1000 µg/mL [11] [mm] | zone of inhibition at 5000 µg/mL (Escherichia coli [12]) [mm] | zone of inhibition at 1000 µg/mL (Staphylococcus aureus [13]) [mm] | zone of inhibition at 1000 µg/mL (Bacillus subtilis [14]) [mm] | zone of inhibition at 5000 µg/mL (Pseudomonas aeruginosa [15]) [mm] | zone of inhibition at 2500 µg/mL (Escherichia coli [16]) [mm] | zone of inhibition at 2500 µg/mL [17] [mm] | zone of inhibition at 5000 µg/mL (Aspergillus fumigatus [18]) [mm] | zone of inhibition at 2500 µg/mL (Pseudomonas aeruginosa [19]) [mm] | zone of inhibition at 1000 µg/mL (Escherichia coli [20]) [mm] | other results |
| --- | --- | --- | --- | --- | --- | --- | --- | --- | --- | --- | --- | --- | --- | --- | --- | --- | --- | --- | --- | --- | --- |
| O=C(N[C@H](CO)[C@H](O)c1ccc([N+](=O)[O-])cc1)C(Cl)Cl [CHLORAMPHENICOL] | 10 | 6 | 10 | 10 | 6 | 10 | 6 | 6 | 6 | 10 | 10 | 6 | 6 | 6 | 10 | 6 | 10 | 10 | 10 | 6 | zone of inhibition at 2500 µg/mL (Aspergillus fumigatus [21]): 10 mm; zone of inhibition at 5000 µg/mL (Staphylococcus aureus [22]): 6 mm; zone of inhibition at 2500 µg/mL (Candida albicans [23]): 6 mm; zone of inhibition at 5000 µg/mL (Candida albicans [24]): 6 mm |
| OC1COc2ccccc2CNn2c(nnc2-c2cccnc2)SCCCSc2nnc(-c3cccnc3)n2NCc2ccccc2OC1 | 0 | 0 | 6 | 0 | 0 | 0 | 0 | 0 | 0 | 6 | 0 | 0 | 0 | 1 | 0 | 0 | 0 | 0 | 0 | 0 | zone of inhibition at 2500 µg/mL (Aspergillus fumigatus [21]): 0 mm; zone of inhibition at 5000 µg/mL (Staphylococcus aureus [22]): 0 mm; zone of inhibition at 2500 µg/mL (Candida albicans [23]): 0 mm; zone of inhibition at 5000 µg/mL (Candida albicans [24]): 0 mm |
| OC1COc2ccccc2/C=N\n2c(nnc2-c2cccnc2)SCCCSc2nnc(-c3cccnc3)n2/N=C\c2ccccc2OC1 | 1 | 0 | 6 | 1 | 0 | 1 | 0 | 0 | 0 | 1 | 0 | 0 | 0 | 1 | 0 | 0 | 1 | 0 | 0 | 0 | zone of inhibition at 2500 µg/mL (Aspergillus fumigatus [21]): 0 mm; zone of inhibition at 5000 µg/mL (Staphylococcus aureus [22]): 0 mm; zone of inhibition at 2500 µg/mL (Candida albicans [23]): 1 mm; zone of inhibition at 5000 µg/mL (Candida albicans [24]): 1 mm |
| S=c1[nH]nc(-c2cccnc2)n1/N=C\c1ccccc1OCCCOc1ccccc1/C=N\n1c(-c2cccnc2)n[nH]c1=S | 1 | 0 | 1 | 0 | 0 | 0 | 0 | 1 | 0 | 1 | 0 | 0 | 0 | 1 | 0 | 0 | 1 | 0 | 0 | 0 | zone of inhibition at 2500 µg/mL (Aspergillus fumigatus [21]): 0 mm; zone of inhibition at 5000 µg/mL (Staphylococcus aureus [22]): 1 mm; zone of inhibition at 2500 µg/mL (Candida albicans [23]): 0 mm; zone of inhibition at 5000 µg/mL (Candida albicans [24]): 0 mm |
| Nn1c(SCCSc2nnc(-c3cccnc3)n2N)nnc1-c1cccnc1 | 0 | 0 | 0 | 1 | 0 | 1 | 0 | 0 | 1 | 0 | 0 | 1 | 0 | 0 | 0 | 0 | 0 | 0 | 0 | 0 | zone of inhibition at 2500 µg/mL (Aspergillus fumigatus [21]): 0 mm; zone of inhibition at 5000 µg/mL (Staphylococcus aureus [22]): 1 mm; zone of inhibition at 2500 µg/mL (Candida albicans [23]): 1 mm; zone of inhibition at 5000 µg/mL (Candida albicans [24]): 1 mm |
| S=c1[nH]nc(-c2cccnc2)n1/N=C\c1ccccc1OCCOCCOCCOc1ccccc1/C=N\n1c(-c2cccnc2)n[nH]c1=S | 0 | 0 | 0 | 1 | 0 | 6 | 1 | 0 | 0 | 0 | 0 | 0 | 0 | 0 | 0 | 0 | 0 | 0 | 0 | 0 | zone of inhibition at 2500 µg/mL (Aspergillus fumigatus [21]): 0 mm; zone of inhibition at 5000 µg/mL (Staphylococcus aureus [22]): 1 mm; zone of inhibition at 2500 µg/mL (Candida albicans [23]): 0 mm; zone of inhibition at 5000 µg/mL (Candida albicans [24]): 1 mm |
| Nn1c(-c2cccnc2)n[nH]c1=S | 0 | 0 | 0 | 0 | 0 | 1 | 0 | 0 | 0 | 0 | 0 | 1 | 0 | 0 | 0 | 0 | 0 | 0 | 0 | 0 | zone of inhibition at 2500 µg/mL (Aspergillus fumigatus [21]): 0 mm; zone of inhibition at 5000 µg/mL (Staphylococcus aureus [22]): 0 mm; zone of inhibition at 2500 µg/mL (Candida albicans [23]): 0 mm; zone of inhibition at 5000 µg/mL (Candida albicans [24]): 0 mm |
